Rows were chosen to be rich in hits. Some 3% of all compounds tested hit in one or more screens of this group.
Pemphigus Ab inh = inhibitors of pemphigus antibody binding to DSG3, primary screen, biochemical, bead-based, flow cytometry, scFv-GFP. binding (percent of control), % at 10 µM. 0.48% of 310,000 active. Desmoglein-3 (Homo sapiens), P32926. DSG3-coupled beads, scFv-anti-DSG3-GFP binding; hits give low values;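 active = binding more than 3 SD below its plate's average and above zero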;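 note: hits lower antibody fragment binding to DSG3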
Target sequence (P32926 whole entry, looked up, the tested form may be a part): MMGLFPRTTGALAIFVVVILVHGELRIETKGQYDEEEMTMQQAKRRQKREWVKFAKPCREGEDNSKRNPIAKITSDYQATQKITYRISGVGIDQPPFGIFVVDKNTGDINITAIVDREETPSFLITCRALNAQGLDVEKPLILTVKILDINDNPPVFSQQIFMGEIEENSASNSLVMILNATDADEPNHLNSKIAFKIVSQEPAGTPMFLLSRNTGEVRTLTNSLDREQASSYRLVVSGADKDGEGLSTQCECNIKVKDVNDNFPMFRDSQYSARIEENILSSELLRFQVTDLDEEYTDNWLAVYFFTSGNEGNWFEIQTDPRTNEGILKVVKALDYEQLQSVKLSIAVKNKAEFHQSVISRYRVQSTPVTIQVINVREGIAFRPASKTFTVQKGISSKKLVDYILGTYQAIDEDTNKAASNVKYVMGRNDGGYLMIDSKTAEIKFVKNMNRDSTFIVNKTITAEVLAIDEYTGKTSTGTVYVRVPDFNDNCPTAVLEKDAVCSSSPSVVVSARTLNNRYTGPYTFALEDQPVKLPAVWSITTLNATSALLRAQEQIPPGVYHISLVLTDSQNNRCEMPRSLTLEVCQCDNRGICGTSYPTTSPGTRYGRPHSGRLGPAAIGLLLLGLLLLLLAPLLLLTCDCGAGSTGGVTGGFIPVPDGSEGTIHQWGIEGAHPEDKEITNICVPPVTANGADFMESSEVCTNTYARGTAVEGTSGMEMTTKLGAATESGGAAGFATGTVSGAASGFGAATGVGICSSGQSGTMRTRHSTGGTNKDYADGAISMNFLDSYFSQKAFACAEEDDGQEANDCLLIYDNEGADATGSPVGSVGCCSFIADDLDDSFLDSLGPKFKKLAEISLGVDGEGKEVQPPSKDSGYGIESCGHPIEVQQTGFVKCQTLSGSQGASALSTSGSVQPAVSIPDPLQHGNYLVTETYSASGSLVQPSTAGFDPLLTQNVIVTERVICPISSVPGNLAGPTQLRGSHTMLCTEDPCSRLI
SENP1 inh = human SENP1 catalytic domain inhibitors, primary screen, biochemical, FRET, uHTS; recombinant SENP1 catalytic domain, CyPet-SUMO1-YPet FRET cleavage; inhibition, % at 10 µM; 0.21% of 360,000 active; AID 624204, 2012;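 active = inhibition at least 30% at 10 µM, raw YFP signal under a set limit, fluorescence ratio 0.5 to 1.5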
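Test system: human SENP1 catalytic domain; medium: Tris pH 8 buffer plus EDTA, NaCl, BME, BSA, NP40, catalase; incubation: 50 min reaction at room temperature; technique: FRET, CFP and YFP emission; controls: no-enzyme low control and enzyme-plus-DMSO high control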
HNF4A DNA FP = change in binding of human HNF4A to DNA, primary screen, biochemical, fluorescence polarization, FITC-DNA; activity change, % at 10 µM; 1 h; Hepatocyte nuclear factor 4-alpha (Homo sapiens), P41235; 0.3% of 360,000 active; in the data active = activity change above about 30%, passing the limit was not always enough
Myeloid diff 2 = induction of myeloid progenitor differentiation, primary screen, cell-based, flow cytometry, MLPCN library | 1% of 360,000 active | ER-HoxA9 myeloid progenitors, lysozyme-GFP differentiation | calls only at 10 µM | AID 624256, 2012;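 active = normalized GFP-positive differentiation at or above the plate's own cutoff, the solvent-only control mean plus 3 SD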;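 note: cells exposed to compound for four days before flow analysis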
H9c2 protect = cardioprotection against H2O2-induced cell death, primary screen, uHTS, H9c2 cells, ATPLite luminescence; 0.63% of 360,000 active; H9c2 cardiomyocytes, H2O2 injury protection, 2 h; protection from H2O2 cell death, % at 20 µM;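 active = compounds giving at least 50% protection of heart cells from peroxide-induced death in the single-dose screen, raw or plate-pattern-corrected value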
Exocytosis inh = LAMP-1 surface exposure blockers, TALL-104 cells – cell-based, flow cytometry, MLPCN library, primary screen; TALL-104 LAMP-1 surface exposure; cells stimulated with thapsigargin and PMA; inhibition, % at 10 µM; 0.66% of 360,000 active; AID 651702, 2012;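 active = inhibition above about 55%, limit read from the data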
A number is an active result; - = inactive; ? = inconclusive; . = not tested or not shown; + = active, no number.

SMILES	Pemphigus Ab inh	SENP1 inh	HNF4A DNA FP	Myeloid diff 2	H9c2 protect	Exocytosis inh
O=C1c2ccccc2C(=O)N1CC(O)COc1cccc2ccccc12 (centres undefined)	.	-	-	-	-	-
Cc1cc2cc(CNC(=O)Cc3cccs3)ccc2n1C	64	-	-	-	-	-
c1coc(-c2nnc3sc(Cc4cccs4)nn23)c1	-	-	-	-	65	-
CN(Cc1nc2ccccc2c(=O)[nH]1)C(=O)COc1ccccc1Cc1ccccc1	-	-	-	-	-	-
Cc1ccc(S(=O)(=O)c2cc3c(=O)n4cccc(C)c4nc3n(C3CCCCC3)c2=N)cc1	-	-	-	?	-	-
O=C1CC(c2ccco2)CC(O)=C1C=Nc1cc(Cl)ccc1O (centres undefined)	-	37	-	-	-	-
CCC(=O)Nc1cccc(NC(=S)NC(=O)c2ccccc2Cl)c1	-	-	-	-	-	-
NC(=O)c1ccsc1NC(=O)COC(=O)c1cc(=O)[nH]c2ccccc12	82.8	-	-	-	-	-
Cc1oc2c(O)c(O)ccc2c(=O)c1-c1ccccc1	-	-	-	-	69	-
O=CC(O)C1OC(=O)C(O)C1O (centres undefined)	85.8	-	-	-	-	-
CCOCCCNC(=O)/C(C#N)=C/c1ccc(Cl)c([N+](=O)[O-])c1	-	-	-	-	-	66
COC(=O)C/C=N/N=C1/NC(=O)/C(=C/C(=O)O)S1	-	-	-	-	-	-
O=C1/C(=C/Nc2cccc([N+](=O)[O-])c2)CCc2ccccc21	-	-	-	-	-	89
CCN1CCN(CCNC(=O)c2ccc(/C=C3\Sc4ccccc4N(Cc4ccccc4F)C3=O)cc2)CC1	-	-	-	-	-	72
CC(Oc1ccc(F)cc1)C(=O)Nc1nc(-c2ccccn2)cs1 (centres undefined)	-	-	-	?	67	-
COC(=O)[C@H]1C[C@@]2(O)CN(S(=O)(=O)c3ccc(C)cc3)C[C@@]2(OC(=O)NCc2ccccc2F)C[C@H]1C(=O)OC	-	-	-	+	-	-
Cc1cccc(C)c1OCCNC(=O)c1ccc2ccccc2n1	-7.3	-	-	-	-	-
Cc1cc(=O)[nH]c2cc(O)ccc12	-	-	-	-	-	-
O=C(Nc1ccc(-c2nc3ccccc3o2)cc1)c1ccc(N2C(=O)C3C4C=CC(C4)C3C2=O)cc1 (centres undefined)	55.2	-	-	-	-	-
COc1ccc(CCNC(=O)c2cccc(S(=O)(=O)NC(C)c3ccccc3)c2)cc1 (centres undefined)	-	-	-	-	-	-
CC(C)c1ccc(O)c(NC(=S)NC(=O)CCc2ccccc2)c1	-	-	-	-	-	-
COc1ccc(NC(=O)c2ccc3c(c2)C(=O)N(Cc2cccnc2)C3=O)cc1	70	-	-	-	-	-
Cc1ccccc1NC(=S)c1ccc2ccccc2n1	79	-	-	-	-	-
COC1=CC(=Cc2c(N)n3nc(CC(=O)N4CCOCC4)sc3nc2=O)C=C(OC)C1=O	-	-	62	-	-	-
S=c1[nH]nc(COc2ccccc2)n1/N=C/C=C/c1ccco1	81	-	-	-	-	-
SMILES	Pemphigus Ab inh	SENP1 inh	HNF4A DNA FP	Myeloid diff 2	H9c2 protect	Exocytosis inh
CN(C)CCSc1nc2cc(S(=O)(=O)N3CCCCC3)ccc2o1	.	-	-	-	-	-
CC(=O)NN1C(=O)/C(=C\c2ccc(O)cc2)SC1=S	-	55	82	-	-	-
CC1(C(=O)NS(=O)(=O)c2cccc(Cl)c2)CCN1C(=O)Cc1ccsc1 (centres undefined)	.	-	-	-	-	-
COCCN(CC(=O)Nc1cccc(C)c1C)C(=O)c1ccc2ccccc2n1	?	-	-	-	-	-
O=C(COc1ccccc1C(=O)O)Nc1nc2ccc([N+](=O)[O-])cc2s1	-	-	-	-	-	-
CCCN1CCc2c(sc(NC(=S)NC(=O)c3ccccc3)c2C#N)C1	-	-	-	+	-	-
O=C(COc1ccc2ccccc2c1)Nc1ccc(Cc2ccncc2)cc1	37	-	-	-	-	-
COc1ccc(C(=O)NCC2CCCCC2)cc1S(=O)(=O)N1CCOCC1	-	-	-	-	-	-
Cc1ccc(SCc2cc(=O)[nH]c(Nc3nc(C)c4ccc(C)cc4n3)n2)cc1	-	-	-	-	-	-
CCCCNc1ccc2c3c(cccc13)C(=O)N(CCCC)C2=O	.	-	-	+	-	-
Cc1cccc(NC(=O)CCC(=O)N/N=C/c2cc([N+](=O)[O-])ccc2O)c1	-	-	-	-	58	-
COc1cc(C(=O)C(=O)N2CCN(c3ccccc3)CC2)cc(OC)c1OC	.	-	-	?	.	-
COC(=O)C1=CNC=C(C(=O)OC)C1c1ccc(Cl)cc1	.	-	-	+	-	-
COc1ccccc1CNC(=O)CN1C(=O)COc2ccc(S(=O)(=O)N3CCCCC3)cc21	-	-	-	-	-	-
Cc1cc(NC(=O)CSc2nnc(-c3c[nH]c4ccccc34)n2-c2ccc(F)cc2)no1	14.2	-	-	-	-	-
Cn1cc(Cc2ccc(C(=O)N3CCN(Cc4ccccc4)CC3)cn2)c2ccccc21	.	-	-	-	-	-
COCCNC(=O)/C(=C/c1ccccc1Cl)c1ccccc1	.	-	-	-	-	-
Cc1ccc(-c2nc(CS(=O)CC(=O)NCCC(C)C)c(C)o2)cc1 (centres undefined)	72	-	-	-	-	-
CCN1CCc2c(sc(NC(=O)c3ccc(S(=O)(=O)N(C)c4ccccc4)cc3)c2C(=O)NC)C1	-	-	-	+	57	-
COc1cc(/C=N/NC(=O)/C(=C/c2ccccc2)CCO)ccc1O	-	-	-	-	-	-
N#CCCN(C(=O)COC(=O)CCc1c[nH]c2ccccc12)c1ccc(F)cc1	-	-	-	-	-	-
Cc1ccc(CNC(=O)CN(c2cccc([N+](=O)[O-])c2)S(=O)(=O)c2ccccc2)cc1	-	-	-	-	-	-
